Data: ChEMBL document CHEMBL4411287, “Discovery and optimization of a series of 3-substituted indazole derivatives as multi-target kinase inhibitors for the treatment of lung squamous cell carcinoma” (Eur J Med Chem, 2019)
pIC50: −log10 of the molar value.

Tests used:
[1] = target: T1, Discoidin domain-containing receptor 2 (Homo sapiens) (UniProt Q16832); assay: Inhibition of DDR2 (unknown origin) at 100 nM using poly (Glu, Tyr) 4:1 substrate after 60 mins by ELISA relative to control
T1 sequence (whole entry): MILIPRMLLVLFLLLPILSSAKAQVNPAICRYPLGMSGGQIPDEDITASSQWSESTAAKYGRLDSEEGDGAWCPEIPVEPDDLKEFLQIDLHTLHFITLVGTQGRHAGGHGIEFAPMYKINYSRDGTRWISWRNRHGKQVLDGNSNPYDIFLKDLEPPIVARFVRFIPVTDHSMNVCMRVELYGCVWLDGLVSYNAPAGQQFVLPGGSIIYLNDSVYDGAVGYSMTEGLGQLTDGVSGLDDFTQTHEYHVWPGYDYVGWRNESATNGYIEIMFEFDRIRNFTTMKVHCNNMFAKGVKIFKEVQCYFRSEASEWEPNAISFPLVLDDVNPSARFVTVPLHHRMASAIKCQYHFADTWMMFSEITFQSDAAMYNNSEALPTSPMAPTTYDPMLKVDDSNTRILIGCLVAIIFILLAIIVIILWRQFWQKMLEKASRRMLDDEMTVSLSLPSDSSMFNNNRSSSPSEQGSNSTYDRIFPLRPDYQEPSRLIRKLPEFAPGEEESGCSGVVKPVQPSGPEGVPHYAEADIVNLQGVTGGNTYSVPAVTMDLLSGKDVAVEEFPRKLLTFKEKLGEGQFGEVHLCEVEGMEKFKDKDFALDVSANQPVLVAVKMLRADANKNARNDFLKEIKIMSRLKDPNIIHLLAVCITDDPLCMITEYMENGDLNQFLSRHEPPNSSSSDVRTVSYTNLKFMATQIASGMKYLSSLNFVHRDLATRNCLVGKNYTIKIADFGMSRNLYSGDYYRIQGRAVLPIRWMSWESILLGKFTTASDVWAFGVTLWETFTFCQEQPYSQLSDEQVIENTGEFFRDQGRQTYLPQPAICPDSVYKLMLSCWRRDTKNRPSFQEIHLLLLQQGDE
Summary of the method: (§1)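 ELISA with purified recombinant DDR2 on poly(Glu,Tyr) 4:1 precoated at 20 µg/mL. 10 µM ATP in HEPES pH 7.4 buffer with MgCl2, MnCl2, Na3VO4 and DTT, 1% DMSO; 60 min at 37 °C. Phosphotyrosine detected by PY99 and HRP anti-mouse IgG with o-phenylenediamine at A490. Inhibition = 1−A490/A490control; two separate experiments.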

[2] = target: T1, Discoidin domain-containing receptor 2 (Homo sapiens); assay: Inhibition of DDR2 (unknown origin) at 1000 nM using poly (Glu, Tyr) 4:1 substrate after 60 mins by ELISA relative to control; summary of the method: as §1
[3] = target: T2, Discoidin domain-containing receptor 2 (Homo sapiens, UniProt Q16832); assay: Inhibition of DDR2 (unknown origin) using poly (Glu, Tyr) 4:1 substrate after 60 mins by ELISA
T2 sequence (Q16832 whole entry): T1 sequence (whole entry)

NCI-H2286 [4] = assay: Antiproliferative activity against human NCI-H2286 cells at 100 nM after 72 hrs by CCK8 assay relative to control; format: functional
KG-1 = assay: Antiproliferative activity against human KG1 cells after 72 hrs by CCK8 assay; settings: KG-1, 72 h
[5] = AUC (0 to t) in ICR(CD-1) mouse at 10 mg/kg, po administered via gavage by triple quadrupole mass spectrometric analysis; format: ADME, organism-based; settings: in vivo
Summary of the method: (§2)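 Oral gavage at 1 mg/mL in 1% Tween80/water to male ICR mice (18-22 g, n=3). Plasma sampled at 0.25, 0.5, 1, 2, 4, 8 and 24 h, protein precipitated with methanol:acetonitrile (1:1) containing internal standard, and quantified by UPLC-triple quadrupole MS. AUC and MRT were taken from per-animal time-concentration curves. Cmax is the maximum plasma level and Tmax the time to reach it.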

[6] = Half life in ICR(CD-1) mouse at 10 mg/kg, po administered via gavage by triple quadrupole mass spectrometric analysis; format: ADME, organism-based; settings: in vivo; summary of the method: as §2
[7] = Cmax in ICR(CD-1) mouse at 10 mg/kg, po administered via gavage by triple quadrupole mass spectrometric analysis; format: ADME, organism-based; design: dose 10 mg/kg, route oral; settings: in vivo; summary of the method: as §2
NCI-H2286 [8] = assay: Antiproliferative activity against human NCI-H2286 cells after 72 hrs by CCK8 assay; settings: NCI-H2286, 72 h
[9] = MRT in ICR(CD-1) mouse at 10 mg/kg, po administered via gavage by triple quadrupole mass spectrometric analysis; format: ADME, organism-based; settings: in vivo
Summary of the method: (§3)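 Dosed by gavage at 1 mg/mL in 1% Tween80/water to male ICR mice, 18-22 g, n=3. Blood taken at 0.25, 0.5, 1, 2, 4, 8 and 24 h. Plasma precipitated with methanol:acetonitrile (1:1) containing internal standard, then UPLC-MS/MS on a C18 column with an ammonium acetate/formic acid–acetonitrile gradient. Tmax read directly from the data; MRT calculated per animal from concentration–time curves.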

[10] = Tmax in ICR(CD-1) mouse at 10 mg/kg, po administered via gavage by triple quadrupole mass spectrometric analysis; format: ADME, organism-based; settings: in vivo; summary of the method: as §3
[11] = AUC (0 to infinity) in ICR(CD-1) mouse at 10 mg/kg, po administered via gavage by triple quadrupole mass spectrometric analysis; format: ADME, organism-based; design: dose 10 mg/kg, route oral, time infinity; settings: in vivo; summary of the method: as §2
[12] = target: Fibroblast growth factor receptor 1 (Homo sapiens, UniProt P11362); assay: Inhibition of FGFR1 (unknown origin) after 60 mins by ELISA
Sequence of Fibroblast growth factor receptor 1 (P11362 whole entry): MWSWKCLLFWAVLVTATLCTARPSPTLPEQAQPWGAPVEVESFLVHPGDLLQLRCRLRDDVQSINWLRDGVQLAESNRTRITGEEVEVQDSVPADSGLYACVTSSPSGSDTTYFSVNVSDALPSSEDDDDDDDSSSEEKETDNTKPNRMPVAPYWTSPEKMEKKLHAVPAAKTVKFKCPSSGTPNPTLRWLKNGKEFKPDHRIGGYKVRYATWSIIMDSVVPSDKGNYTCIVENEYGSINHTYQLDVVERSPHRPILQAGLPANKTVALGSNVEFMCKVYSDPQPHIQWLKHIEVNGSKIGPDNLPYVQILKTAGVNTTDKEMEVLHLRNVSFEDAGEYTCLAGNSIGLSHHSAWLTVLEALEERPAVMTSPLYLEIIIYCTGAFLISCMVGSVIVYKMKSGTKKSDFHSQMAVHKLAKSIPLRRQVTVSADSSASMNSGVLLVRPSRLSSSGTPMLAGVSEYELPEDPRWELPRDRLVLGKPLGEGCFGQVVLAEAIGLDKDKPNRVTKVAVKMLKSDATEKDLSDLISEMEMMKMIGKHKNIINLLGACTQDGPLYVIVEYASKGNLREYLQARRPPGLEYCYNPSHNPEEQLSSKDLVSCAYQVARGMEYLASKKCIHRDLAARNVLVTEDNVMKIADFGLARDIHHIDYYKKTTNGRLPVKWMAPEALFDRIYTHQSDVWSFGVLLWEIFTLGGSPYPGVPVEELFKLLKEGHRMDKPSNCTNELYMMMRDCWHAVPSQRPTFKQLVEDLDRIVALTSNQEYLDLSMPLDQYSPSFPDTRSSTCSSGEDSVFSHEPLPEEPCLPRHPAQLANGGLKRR

Row | inhibition [1] | pIC50 [3] | SMILES | pIC50 (KG-1) | other results
1 | – | 8.59 | Cc1ccc(C(=O)Nc2cccc(C(F)(F)F)c2)cc1-c1ccc2c(-c3cnn(CCN4CCOCC4)c3)n[nH]c2c1 | 6.94 | Activity (NCI-H2286 [4]): 49%
2 | – | 7.12 | Cc1ccc(C(=O)Nc2cccc(CN3CCN(C)CC3)c2)cc1-c1ccc2cn[nH]c2c1 | – | –
3 | – | 8.36 | Cc1ccc(C(=O)Nc2cccc(C(F)(F)F)c2)cc1-c1ccc2c(-c3cnn(C)c3)n[nH]c2c1 | 7.18 | AUC(0-t) [5]: 3480 ng·h/mL; half-life [6]: 165 min; Cmax [7]: 890 ng/mL; pIC50 (NCI-H2286 [8]): 7.61; MRT [9]: 3.26 h; Tmax [10]: 1.17 h; AUC(0-inf) [11]: 3480 ng·h/mL
4 | – | 8.10 | Cc1ccc(C(=O)NCc2cccc(C(F)(F)F)c2)cc1-c1ccc2cn[nH]c2c1 | – | –
5 | – | 8.57 | Cc1ccc(C(=O)Nc2cccc(C(F)(F)F)c2)cc1-c1ccc2c(-c3cnn(CC(=O)N(C)C)c3)n[nH]c2c1 | 6.36 | pIC50 (NCI-H2286 [8]): < 6.00
6 | – | 8.17 | Cc1ccc(C(=O)Nc2ccc(CN3CCN(C)CC3)cc2)cc1-c1ccc2cn[nH]c2c1 | – | –
7 | 58.2% | – | O=C(Nc1cccc(C(F)(F)F)c1)c1cccc(-c2ccc3cn[nH]c3c2)c1 | – | inhibition [2]: 84.7%

More lines, now with the values behind:

Row | SMILES | inhibition [1] | pIC50 [3] | pIC50 (KG-1) | other results
8 | O=C(Nc1cccc(-c2ccc3cn[nH]c3c2)c1)Nc1cccc(C(F)(F)F)c1 | 20.1% | – | – | inhibition [2]: 53.3%
9 | CCCn1cc(-c2n[nH]c3cc(-c4cc(C(=O)Nc5cccc(C(F)(F)F)c5)ccc4C)ccc23)cn1 | – | 8.49 | 6.45 | Activity (NCI-H2286 [4]): 41%
10 | Cc1ccc(C(=O)Nc2cc(CN3CCN(CCO)CC3)cc(C(F)(F)F)c2)cc1-c1ccc2cn[nH]c2c1 | – | 8.47 | – | –
11 | Cc1ccc(C(=O)Nc2cccc(C(F)(F)F)c2)cc1-c1ccc2c(-c3cnn(C4CCCCO4)c3)n[nH]c2c1 (configuration not stated) | – | 8.28 | 6.92 | Activity (NCI-H2286 [4]): 45%
12 | Cc1ccc(C(=O)Nc2cccc(C(F)(F)F)c2)cc1-c1ccc2c(-c3cnn(C4CCOC4)c3)n[nH]c2c1 (configuration not stated) | – | 8.21 | 6.52 | pIC50 (NCI-H2286 [8]): 7.16
13 | Cc1c(NC(=O)c2cccc(C(F)(F)F)c2)cccc1-c1ccc2cn[nH]c2c1 | 41.8% | – | – | –
14 | Cc1ccc(C(=O)NCc2cccc(N3CCN(C)CC3)c2)cc1-c1ccc2cn[nH]c2c1 | 23.2% | – | – | –
15 | Cc1ccc(C(=O)Nc2cccc(C(F)(F)F)c2)cc1-c1ccc2c(-c3cn[nH]c3)n[nH]c2c1 | – | 7.25 | < 6.00 | pIC50 (NCI-H2286 [8]): < 6.00; pIC50 [12]: < 7.00
16 | Cn1ncc2ccc(-c3cccc(NC(=O)c4cccc(C(F)(F)F)c4)c3)cc21 | 7.6% | – | – | inhibition [2]: 29.8%
17 | Cc1ccc(C(=O)Nc2cccc(C(F)(F)F)c2)cc1-c1ccc2c(-c3cnn(C4CCN(C)CC4)c3)n[nH]c2c1 | – | 8.42 | 7.03 | AUC(0-t) [5]: 552 ng·h/mL; half-life [6]: 165 min; Cmax [7]: 170 ng/mL; pIC50 (NCI-H2286 [8]): 7.25; MRT [9]: 3.96 h; Tmax [10]: 1.33 h; AUC(0-inf) [11]: 563 ng·h/mL
18 | Cc1ccc(-c2ccc3cn[nH]c3c2)cc1NC(=O)c1cccc(C(F)(F)F)c1 | 37.3% | – | – | –
19 | Cc1ccc(C(=O)Nc2cccc(C(C)(C)C#N)c2)cc1-c1ccc2cn[nH]c2c1 | – | 8.57 | – | –
20 | O=C(Nc1ccc(F)c(-c2ccc3cn[nH]c3c2)c1)c1cccc(C(F)(F)F)c1 | – | 7.19 | – | –
